The full list was thinned out, with hits kept by preference.
HCT116 PTEN-null – growth suppressors of cells with PTEN tumor suppressor deletion; HCT116 PTEN-null viability, CellTiter-Glo, 60 h; active compounds read low; viability, % at 10 µM; actives 1.2% (n = 140,000); AID 827;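 active means viability at or below a set limit, 4 SD under the median of all tested compounds, cut at about 3.7% in these data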;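 further: PTEN knockout HCT116 line with beta catenin targeted HCT116 as companion control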
Fibroblast inh – blocks proliferation of human lung fibroblasts. actives 1.1% (n = 85,000). viability, % at 10 µM. LL 47 human lung fibroblast viability, ATP luminescence; active compounds read low. AID 719;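 active means viability at or below 50% in the single dose screen; inactive means viability above 50%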;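 further: compound exposure lasted 72 h before the ATP readout; 100% = median luminescence of untreated cell-only wells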
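material = human LL 47 lung fibroblast cells | dosing = compounds added from tenfold dosing solution, 0.1% DMSO final | timing = overnight cell rest, 72 h compound treatment at 37 °C | measured by = CellTiter-Glo luminescence measuring cellular ATP | evaluation = % viability versus median cells-only luminescence | control set = cell-only wells, no compound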
H69AR inhibit – growth inhibitors of human H69AR lung tumor cells. H69AR lung tumor viability, ATP luminescence, 72 h; active compounds read low. viability, % at 10 µM. actives 6% (n = 85,000);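 active means viability at or below 40%; inactive means viability above 40%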;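 further: multidrug resistant small cell line overexpressing MRP-1 efflux transporter; 100% = mean luminescence of untreated control wells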
HUVEC prolif 384 – inhibitors of human endothelial cell proliferation. actives 1.1% (n = 86,000). HUVEC proliferation, CellTiter-Glo luminescence, 72 h; active compounds read low. viability, % at 10 µM (by protocol);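 active means viability at or below 30%; inactive means viability above 30%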;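 further: 100% = median luminescence of DMSO-only cell control wells on each plate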
bCat KO growth – beta-catenin-lacking colon tumor cell growth suppression; HCT116 beta-catenin knockout viability, CellTiter-Glo, 60 h; active compounds read low; viability, % at 10 µM; actives 1.5% (n = 140,000);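 active means viability at or under a set limit, the compound median less 4 SD, cut at about 6% in these data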;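 further: 0% = Hyamine 1622 control at 20 µM and 100% = untreated cell control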
The depositor's hits bear a star; x = no result shown.

SMILES	HCT116 PTEN-null	Fibroblast inh	H69AR inhibit	HUVEC prolif 384	bCat KO growth
COc1ccccc1-c1c(C)oc2cc(OCC(=O)OCc3ccccc3)ccc2c1=O	104.2	x	x	x	93.5
CCN1CCN(CC(=O)Nc2sc3c(c2C#N)CCC(C)C3)CC1 (centres undefined)	1.5*	91.9	32.1*	78.9	1.4*
CCOC(=O)c1ccc(Nc2nc(C)cc(=O)[nH]2)cc1	85.5	111.9	88.4	95.9	85.7
C=CCn1c(SCC(=O)NCc2ccc3c(c2)OCO3)nc2scc(-c3ccc(F)cc3)c2c1=O	73.2	x	x	x	62.8
COc1ccc(/C=N/NC(=O)C(C)n2cnc3ccccc3c2=O)cc1 (centres undefined)	98.2	x	x	x	92.2
O=C(NNS(=O)(=O)c1ccc2ccccc2c1)NC1CCCCC1	98.8	x	x	x	96.1
Cc1ccc(S(=O)(=O)N2CCCC(C(=O)Nc3ccc(NC(=O)c4ccccn4)cc3)C2)cc1 (centres undefined)	20.4	75.9	20.6*	75.1	7.8
Cn1c2ccccc2c2c(C(=O)N3CCN(c4ccccc4)CC3)cn(C3CCCC3)c(=O)c21	64.2	99.9	72.4	72.4	78.1
CC(=O)c1cc2c(cc1NC(=O)c1cc(C)nn1-c1ccccc1)OCO2	32.7	73.9	33.4*	46.3	34.9
CN1OC(c2ccccc2)=C(CO)C1c1ccccc1 (centres undefined)	93.3	x	x	x	81.6
Cc1ccc(C(=O)n2c3ccccc3c3ccccc32)cc1	29.2	46.2*	17.6*	53.1	32.1
COc1ccc(NS(=O)(=O)c2c(F)cc(F)c(Cl)c2F)cc1S(=O)(=O)N1CCCCC1	82.3	x	x	x	93.3
O=C(NNc1ccccc1Br)C(O)(c1cccc(C(F)(F)F)c1)c1cccc(C(F)(F)F)c1	2.1*	x	x	x	1.9*
CC1(C)CC(=O)C2=C(C1)Nc1ccccc1N=C2	61.2	99.2	0.3*	87.8	78.0
COc1ccc2[nH]c3nc(SCc4nnc(-c5ccc(C)cc5)o4)nnc3c2c1	52.4	68.3	18.3*	54.4	64.3
N=C1C(c2nc3ccccc3[nH]2)=C(O)CN1c1ccc(CC(=O)O)cc1	99.3	103.4	79.0	88.7	92.7
CCC(c1nnnn1C1CCCCC1)N(Cc1ccco1)Cc1cc2ccc(OC)cc2[nH]c1=O (centres undefined)	18.2	92.8	15.0*	53.0	3.0*
Cc1ccccc1NCC(=O)N/N=C/C(Br)=C/c1ccccc1	43.1	70.5	10.5*	30.3	54.7
O=S(=O)(Nc1ccccn1)c1cnc(Cl)c(Br)c1	101.2	x	x	x	96.6
Cc1cc(C)nc(N/C(=N\S(=O)(=O)Cc2ccccc2)Nc2ccc(F)c(Cl)c2)n1	71.0	x	x	x	82.3
Cc1nn(C(=O)c2cccs2)c(C)c1CN1C(=O)c2ccccc2C1=O	88.4	80.7	21.2*	80.1	75.6
CCN(CC)S(=O)(=O)c1cccc(-c2nnc(SCC(=O)c3cc(C)n(C4CC4)c3C)o2)c1	x	88.4	67.1	96.6	x
Clc1ccc2c(N/N=C/c3cccc(Br)c3)ccnc2c1	1.7*	x	x	x	2.2*
CC(C)c1ccc(/C=C(\c2nc3ccccc3[nH]2)S(=O)(=O)c2ccccc2)cc1	1.9*	x	x	x	1.8*
COc1ccc(-c2nc(-c3ccccc3)nc(Cl)c2C#N)cc1	90.5	x	x	x	91.8
SMILES	HCT116 PTEN-null	Fibroblast inh	H69AR inhibit	HUVEC prolif 384	bCat KO growth
Cc1ccccc1OCCC(=O)Nc1ccc(Cl)cc1F	91.3	x	x	x	98.4
Clc1cccc(-c2nnc3sc(-c4ccccc4)nn23)c1	x	103.6	84.5	102.1	x
CC(C)C(NS(=O)(=O)c1ccc2c(c1)OCCCO2)C(=O)O (centres undefined)	87.3	x	x	x	82.7
O=C(Cn1c(SCC(=O)N2CCc3ccccc32)nc2ccccc21)NC1CCCC1	93.2	102.7	28.6*	76.3	93.5
CN(C)S(=O)(=O)c1cccc(NC(=O)COC(=O)c2ccc3c(c2)OCO3)c1	102.2	x	x	x	97.3
O=C(N/N=C1/CC2C=CCC12)c1ccco1 (centres undefined)	95.5	x	x	x	104.4
CCOc1cc(/C=C(\C#N)c2[nH]nc(N)c2C#N)ccc1O	83.7	81.6	36.6*	63.8	78.9
CCOC(=O)N1CCN(S(=O)(=O)c2ccc(C(=O)Nc3ccc4c(c3)C(=O)NC4=O)cc2)CC1	96.7	x	x	x	92.4
O=C(CSc1ncnc2c1nnn2-c1ccc(F)cc1)N1CCN(c2ccccc2)CC1	x	98.5	27.4*	89.4	x
CCN1c2ccccc2NC2C1C(C(C)=O)C(=O)N2c1ccc(Cl)cc1 (centres undefined)	69.5	79.0	18.2*	54.3	75.1
COc1ccc(C2=Nn3c(nnc3-c3ccncc3)SC2)cc1OC	24.8	x	x	x	36.6
COC(=O)c1ccc(/C(O)=C(\C#N)c2nc3ccccc3s2)cc1	84.2	93.8	31.7*	50.4	85.6
COc1ccc2[nH]c(=O)c(CN(Cc3ccco3)Cc3nnnn3Cc3ccccc3)cc2c1	94.8	93.2	x	97.8	89.4
O=C(CSc1nnc(SCc2cccc3ccccc23)s1)N=Nc1c(O)[nH]c2ccccc12	1.0*	x	x	x	4.3*
COc1ccc(-c2coc3cc4oc(=O)cc(-c5ccccc5)c4cc23)cc1F	2.1*	x	x	x	2.6*
CCC(NC(=O)N(Cc1ccccc1)Cc1ccc2c(c1)OCO2)(C(F)(F)F)C(F)(F)F	89.9	98.9	36.7*	84.6	91.9
COc1cc(C2C3CN(C)CC=C3C(C#N)=C(N)C2(C#N)C#N)ccc1OC(C)C (centres undefined)	95.3	84.1	35.5*	86.7	87.7
CCOc1ccc2cc(C#N)c(SCC(=O)NC(C)CC)nc2c1 (centres undefined)	93.2	101.7	28.6*	68.4	94.8
Cc1ccc(Sc2oc(/C=N/n3cnnc3)cc2Br)cc1	11.7	71.3	23.2*	91.3	18.5
CCCn1nnc(NC(=O)c2cccc(OCc3ccccc3)c2)n1	86.1	88.7	66.4	85.4	102.2
CCOC(=O)c1c(-c2cccs2)csc1NC(=O)c1ccco1	93.0	96.2	57.0	114.6	90.8
CC(C)OC(=O)CC(=O)CSc1nc2c(cc1C#N)CCC2	15.1	92.7	23.7*	81.2	27.2
N=C1C(c2nc(-c3ccc(Cl)cc3)cs2)=C(O)CN1CCCN1CCOCC1	60.4	106.6	62.4	10.0*	55.8
CC(=O)NC(CCCN1C(=O)c2ccccc2C1=O)c1nnn(C)n1 (centres undefined)	93.9	x	x	x	100.2
CC(=O)c1ccc(NC(=O)C(C)OC(=O)c2ccc(NS(=O)(=O)c3ccc(F)c(F)c3)cc2)cc1 (centres undefined)	83.7	x	x	x	93.8
CCn1cc([N+](=O)[O-])c(C(=O)N2N=C(c3ccc4ccccc4c3)CC2c2cc(Br)ccc2O)n1 (centres undefined)	3.2*	87.6	14.0*	10.1*	2.4*
O=C(O)CCC(=O)CCC(=O)c1ccc(Cl)cc1	86.3	114.7	74.0	100.9	86.0
COc1ccc(-c2cc(-c3cccs3)c(C#N)c(SCC(=O)NCc3ccccc3)n2)cc1	41.6	94.4	34.6*	65.7	42.7
Cc1ccc(-c2cc(C(=O)N3CCN(c4ncccn4)CC3)c3ccccc3n2)cc1	38.7	x	11.4*	70.8	48.1
Cc1ccc(S(=O)(=O)N(C)C)cc1NC(=O)CCNC(=O)c1ccccc1Cl	97.5	x	x	x	96.3
